Most compounds without a hit are left out; they make up all but 1% or so of the library.
hK5 inh = blocks human kallikrein 5 protease activity. AID 873. 0.59% of 210,000 active. Q9Y337. recombinant hK5, fluorogenic AMC substrate cleavage. inhibition, % at 5 µM;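 active means inhibition of 40% or more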;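 further: 0% = enzyme controls without compound and 100% = no-enzyme blanks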
Target sequence (Q9Y337 67-293 limits assumed): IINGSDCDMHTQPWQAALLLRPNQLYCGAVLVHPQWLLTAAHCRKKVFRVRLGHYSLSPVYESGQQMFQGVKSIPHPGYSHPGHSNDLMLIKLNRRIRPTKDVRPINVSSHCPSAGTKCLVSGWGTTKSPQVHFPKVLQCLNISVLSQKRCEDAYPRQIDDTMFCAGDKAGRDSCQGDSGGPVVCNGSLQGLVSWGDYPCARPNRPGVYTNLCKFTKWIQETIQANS
FXIa inh = inhibitors of human coagulation factor XIa | P03951 | purified FXIa, Boc-Glu-Ala-Arg-AMC fluorogenic substrate | inhibition, % at 5 µM | 0.14% of 220,000 active | AID 798;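 active means inhibition of at least 40%; inactive means inhibition below 40%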;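 further: fluorescence of freed AMC excited at 355 nm; 0% = enzyme without compound and 100% = no enzyme blank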
thrombin 1536 = thrombin (human) inhibition | P00734 | alpha-thrombin, Boc-VPR-AMC fluorogenic substrate cleavage | inhibition, % at 5 µM | 0.26% of 220,000 active | AID 1046;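 active means inhibition at or above 40%; inactive means inhibition below 40%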;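 further: 0% = enzyme with no compound and 100% = wells without enzyme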
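Test system: human alpha-thrombin; medium: pH 7.5 Tris-saline with Tween 20; times: reaction at room temperature; signal: AMC fluorescence at 355 nm excitation and 460 nm emission; also added: Boc-VPR-AMC substrate, 15 µM final; dosing: one concentration per compound, 5 µM, with 0.2% DMSO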
FXIIa inh 1536 = factor XIIa (human) inhibition; AID 800; purified FXIIa, Boc-QGR-AMC fluorogenic substrate, 2 h; 0.3% of 220,000 active; inhibition, % at 5 µM; P00748; in the data active means inhibition above about 40%;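 further: 0% = enzyme with no compound and 100% = blank without enzyme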
Numbers without * were called inactive; . = no result shown.

SMILES	hK5 inh	FXIa inh	thrombin 1536	FXIIa inh 1536
CCOc1cc(C2NC(=O)NC(O)(C(F)(F)F)C2C(=O)c2ccc(Cl)cc2)ccc1O (stereo not given)	28	8	54*	27
COc1ccc(Cl)cc1NC(=S)NNC(=O)C1(C)CC1(Cl)Cl (stereo not given)	13	6	2	49*
COC(=O)CNC(=O)C(Cc1c[nH]c2ccccc12)NC(=O)OC(C)(C)C (stereo not given)	44*	0	22	18
C=CCN(CC=C)CCOc1cccc(Oc2ccccc2)c1	5	5	1	9
CC(C)(C)C(=O)Nc1ccc(C(=O)N/N=C/c2ccccc2OC(=O)c2ccc(Cl)cc2)cc1	-11	12	-1	19
CCOC(=O)c1c(NC(=O)CSc2nnc(-c3ccco3)o2)sc(C(C)=O)c1C	0	0	-1	19
CCCCC(=O)NCc1ccc2c(c1)cc(C)n2C	1	-4	-10	8
COc1ccccc1NC(=S)N1CCn2cccc2C1c1cccnc1 (stereo not given)	-5	-4	-3	0
Cc1nc(N2CCN(S(=O)(=O)c3cccc4nonc34)CC2)c2c3c(sc2n1)CCCC3	-14	1	-4	7
Cc1c(C(=O)N2CCC(C(N)=O)CC2)sc(N)c1C#N	107*	8	104*	9
COc1ccccc1/C=C/C(=O)Nc1nc(N)n(-c2ccccc2)n1	5	5	-3	7
CC(C)C(=O)n1nc(-c2cccnc2)nc1NCc1ccc(F)cc1	.	3	100*	1
CC(=O)c1ccc(N2C(=O)C3C(C2=O)C(C(=O)c2ccc(Cl)cc2)N2CCCC32)cc1 (stereo not given)	42*	12	9	8
Cc1cc(C)c(C#N)c(SCC(=O)c2ccccc2)n1	-4	-5	-14	2
CC(C)=CCN1CCN(Cc2cccn2-c2ncccn2)CC1CCO (stereo not given)	2	11	-1	11
S=C(NCCc1ccccc1)Nc1ccc(Br)cn1	52*	40*	21	30
CCOC(=O)Nc1c(O)ccc2oc(C)c(-c3ccccc3)c12	84*	7	20	20
Cc1ccc(-c2c[n+](CC(=O)Nc3nc(-c4ccccc4)cs3)c3n2CCC3)cc1	2	2	4	5
O=C1CC2(CCCC2)C(=O)N1c1ccc(S(=O)(=O)NCC2CC2)cc1Cl	-2	-1	-6	1
O=S(=O)(CC(c1ccccc1)N1CCCCC1)c1ccc(Cl)cc1 (stereo not given)	48*	5	6	16
CCOc1cc(C(=O)OCC(=O)Nc2ncc(Cl)c(C)c2Cl)ccc1OCC(=O)N1CCOCC1	-1	9	1	12
COc1cc(NC(=O)c2nccnc2C(=O)O)cc(OC)c1	122*	4	16	2
COc1ccc(Cl)cc1NC(=S)NCCSc1ccc(C)cc1	-6	-4	-13	8
Clc1cccc(Cl)c1Cn1ccc(C2CC2)n1	-4	-4	-6	1
CCC(C)NCCOc1cc(C)cc(C)c1C (stereo not given)	31	35	56*	.
SMILES	hK5 inh	FXIa inh	thrombin 1536	FXIIa inh 1536
FC(F)(F)c1cnc(N2CCCN(C(=S)Nc3ccccc3)CC2)c(Cl)c1	-5	1	-9	-1
O=C(c1ccc(Br)cc1)N(Cc1nc2ccccc2c(=O)[nH]1)C1CCCC1	0	-5	2	6
O=C(CSC1CCCCC1)Nc1nccs1	54*	18	104*	27
O=C(NC(=S)NCC1CCCO1)c1ccc([N+](=O)[O-])cc1 (stereo not given)	-21	-5	-5	4
CN1CCN(CCNC(=O)c2cn(Cc3ccccc3F)nn2)CC1	20	29	15	60*
[NH-]c1ncnc2c1N=C[N+]2=CC=CCO	-2	2	-7	7
CC(C)(C)c1ccc(C(=O)CSc2nc3ccccc3c(=O)[nH]2)cc1	40*	14	14	10
Cc1ccc(NC(=O)CN(C)C(=S)NC2CC2)cc1	9	-4	1	12
O=C(O)c1ccccc1SCC(=O)N1CCOCC1	29	33	41*	18
COC(=O)NCC(c1ccco1)N1CCN(c2ccc(OC)cc2)CC1 (stereo not given)	-28	-9	-1	-9
CCCc1nnc(SCC(=O)N2CCCCC2)n1CC1CCCO1 (stereo not given)	57*	0	17	21
CCOc1ccc(NC(=O)c2ccc(CNc3c(N4CCCC4)c(=O)c3=O)cc2)cc1	7	11	41*	21
Cc1cc(C)c(C#N)c(SCc2ccc([N+](=O)[O-])cc2)n1	23	10	10	41*
O=C(Nc1cnn(Cc2ccc(Cl)cc2)c1)c1ccc([N+](=O)[O-])cc1	-19	7	1	18
COCC(=O)Nc1nc(-c2ccccc2)ns1	58*	-11	19	24
O=C(NCCc1nc2ccccc2[nH]1)c1ccco1	52*	20	20	14
O=C(NCC(=O)N(CC1CCCO1)C(C(=O)NC1CCCCC1)c1cccnc1)c1cccs1 (stereo not given)	-2	0	-9	0
COC(=O)c1ccc(C)c(N(CCO)CCO)c1	57*	4	24	10
CC(=O)c1ccc(NC(=O)c2ccc(CNc3c(N4CCCC4)c(=O)c3=O)cc2)cc1	5	1	-3	11
N#CC1=C(N)C(C#N)(C#N)[C@H](c2ccoc2)[C@H]2CN(Cc3ccccc3)CC=C12	112*	7	20	29
O=C(Nc1cccnc1)c1ccc(F)cc1	-4	-2	-3	4
Cc1ccc(C(=O)Oc2ccc(C(=O)COC(=O)C3CC(=O)N(Cc4ccco4)C3)cc2)cc1 (stereo not given)	-19	4	-4	14
CC(C)c1nnc(NC(=O)c2cnccn2)s1	37	15	41*	25
CC(=O)c1ccc(NC(=O)/C(Cl)=C/c2ccccc2)cc1	34	57*	19	33
O=C(Oc1ccc2c(=O)c(Cl)coc2c1)c1ccncc1	-20	42*	8	41*
SMILES	hK5 inh	FXIa inh	thrombin 1536	FXIIa inh 1536
CC(=O)NC(CC(=O)OCC(=O)c1c(N)n(C)c(=O)n(C)c1=O)c1ccccc1 (stereo not given)	15	34	-4	40*
CC(C)CCNC(=O)COC(=O)c1cc(Br)c(Br)s1	-3	-4	-5	8
COc1ccc(NC2=Nc3cccc4cccc2c34)cc1	-3	6	0	15
Fc1cccc2sc(N3CCCCC3)nc12	-23	-23	3	17
O=c1[nH]c(-[n+]2ccccc2)c(/C=N/NC([S-])=Nc2ccccc2)s1	44*	-12	-5	3
CC1=[N+]([O-])C(C)(C)C(c2ccc(Br)cc2)=[N+]1[O-]	-18	9	-7	6
